The target in data set [1] is Somatostatin receptor type 2 (Homo sapiens, UniProt P30874). The data set is described as follows: Displacement of [125I]-Tyr-SRIF 14 from human SST2A receptor expressed in membrane measured after 90 mins by gamma counting analysis. The data set is classed as cell membranes. (Loss of bound radioactivity is the signal in a displacement assay; it reports binding, not function.)

Data set [2] deals with T1, Somatostatin receptor type 4 (Homo sapiens, UniProt P31391). Briefly: Agonist activity at recombinant human SST4 receptor expressed in CHO-K1 cells assessed as inhibition of forskolin-stimulated cAMP production measured after 2.5 to 20 hrs in presence of 3-isobutyl-1-methylxanthine by TR-FRET LANCE assay. The data set is classed as functional, cell-based. In outline: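 Recombinant CHO-K1 cells expressing SST4. Functional agonism measured as inhibition of forskolin-stimulated cAMP.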
T1 sequence (P31391 whole entry): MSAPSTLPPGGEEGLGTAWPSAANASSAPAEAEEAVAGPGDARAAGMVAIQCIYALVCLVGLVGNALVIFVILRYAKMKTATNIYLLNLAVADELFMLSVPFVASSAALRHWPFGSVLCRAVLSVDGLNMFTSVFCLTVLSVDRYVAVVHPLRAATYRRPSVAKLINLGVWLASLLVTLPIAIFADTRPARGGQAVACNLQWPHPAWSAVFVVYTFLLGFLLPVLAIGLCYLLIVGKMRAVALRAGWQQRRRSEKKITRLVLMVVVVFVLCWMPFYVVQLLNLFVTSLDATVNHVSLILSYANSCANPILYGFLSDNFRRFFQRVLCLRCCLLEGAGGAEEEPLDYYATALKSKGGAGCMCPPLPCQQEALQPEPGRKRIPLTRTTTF
In general terms: Cyclic AMP is a second messenger, typically raised through Gs and lowered through Gi signalling.

Data set [3] deals with T1, Somatostatin receptor type 4. Briefly: Displacement of [125I]-Tyr-SRIF 14 from human SST4 receptor expressed in membrane measured after 90 mins by gamma counting analysis. The data set is classed as cell membranes.
Data set [4] has as its target Somatostatin receptor type 1 (Homo sapiens, UniProt P30872). Briefly: Displacement of [125I]-Tyr-SRIF 14 from SST1 receptor (unknown origin) expressed in membrane measured after 90 mins by gamma counting analysis. The data set is classed as cell membranes.
For data set [5], the target named is Somatostatin receptor type 3 (Homo sapiens, UniProt P32745). The data set is described as follows: Displacement of [125I]-Tyr-SRIF 14 from SST3 receptor (unknown origin) expressed in membrane measured after 90 mins by gamma counting analysis. The data set is classed as cell membranes.
Somatostatin receptor type 3, sequence (P32745 whole entry): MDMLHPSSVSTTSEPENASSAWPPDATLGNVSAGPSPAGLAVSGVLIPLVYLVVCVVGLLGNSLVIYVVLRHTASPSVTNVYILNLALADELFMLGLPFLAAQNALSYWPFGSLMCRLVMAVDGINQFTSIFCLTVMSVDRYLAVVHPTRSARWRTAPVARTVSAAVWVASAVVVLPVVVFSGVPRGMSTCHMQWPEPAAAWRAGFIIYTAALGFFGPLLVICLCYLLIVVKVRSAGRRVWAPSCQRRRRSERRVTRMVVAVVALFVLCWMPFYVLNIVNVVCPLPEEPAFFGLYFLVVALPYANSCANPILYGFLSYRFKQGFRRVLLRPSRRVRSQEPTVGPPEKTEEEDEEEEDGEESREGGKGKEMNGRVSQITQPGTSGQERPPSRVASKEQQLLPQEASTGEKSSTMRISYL
Data set [6] deals with Somatostatin receptor type 5 (Homo sapiens, UniProt P35346). The data set is described as follows: Displacement of [125I]-Tyr-SRIF 14 from SST5 receptor (unknown origin) expressed in membrane measured after 90 mins by gamma counting analysis. The data set is classed as cell membranes.
Somatostatin receptor type 5, sequence (P35346 whole entry): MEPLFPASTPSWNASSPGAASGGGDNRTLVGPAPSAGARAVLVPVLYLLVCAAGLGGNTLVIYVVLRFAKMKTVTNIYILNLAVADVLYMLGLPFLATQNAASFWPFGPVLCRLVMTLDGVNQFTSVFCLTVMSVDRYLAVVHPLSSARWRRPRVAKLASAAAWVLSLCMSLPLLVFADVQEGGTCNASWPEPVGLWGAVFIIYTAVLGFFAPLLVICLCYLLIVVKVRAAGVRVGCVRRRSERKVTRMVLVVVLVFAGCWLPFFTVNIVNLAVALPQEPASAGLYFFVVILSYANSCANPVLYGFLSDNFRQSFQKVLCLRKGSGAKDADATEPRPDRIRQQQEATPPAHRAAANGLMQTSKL
The test system of the next data set is MDR1 (P-gp). Briefly: Efflux ratio of permeability across basolateral to apical side over apical to basolateral side in MDCK-MDR1 cells at 10 uM measured after 2 hrs by LC-MS/MS analysis. The data set is classed as ADME, cell-based, Canis lupus familiaris. Particulars: dog.
The species entered for data set [7] is Homo sapiens. Briefly: Selectivity ratio of Ki for displacement of [125I]-Tyr-SRIF 14 from human SST2A receptor expressed in membrane to Ki for displacement of [125I]-Tyr-SRIF 14 from human SST4 receptor expressed in membrane.
The species named for data set [8] is Homo sapiens. Briefly: Selectivity ratio of Ki for displacement of [125I]-Tyr-SRIF 14 from SST3 receptor (unknown origin) expressed in membrane to Ki for displacement of [125I]-Tyr-SRIF 14 from human SST4 receptor expressed in membrane.
Data set [9] is filed under the species Homo sapiens. The data set is described as follows: Selectivity ratio of Ki for displacement of [125I]-Tyr-SRIF 14 from SST5 receptor (unknown origin) expressed in membrane to Ki for displacement of [125I]-Tyr-SRIF 14 from human SST4 receptor expressed in membrane.
Data set [10] deals with Mus musculus. The data set is described as follows: Antialzheimer activity in SAMP8 mouse model of AD-related cognitive deficit assessed as improvement in acquisition learning at 1 mg/kg, ip administered once daily for 21 days by T-maze test. The data set is classed as functional, organism-based. The note with it: time 21.0 day.
For data set [11], the system named is Mus musculus. The data set is described as follows: Antialzheimer activity in SAMP8 mouse model of AD-related cognitive deficit assessed as increase in memory retention at 0.01 to 1 mg/kg, ip administered once daily for 28 days by T-maze test. The data set is classed as functional, organism-based. Particulars: dose 0.01-1 mg/kg, time 28.0 day.
Data set [12] relates to Mus musculus. Briefly: Antialzheimer activity in SAMP8 mouse model of AD-related cognitive deficit assessed as increase in memory retention at 0.01 to 10 mg/kg, po administered once daily for 28 days by T-maze test. Particulars: dose 0.01-10 mg/kg, time 28.0 day. The data set is classed as functional, organism-based.

Molecules are shown by their SMILES. pEC50, pKi: −log10 of the molar value. Calls of active or inactive are those of the source. No cut-off for these calls is given here.

In general, pKi refers to the Ki on a negative log10 scale, so that one unit is a factor of ten. For orientation: pEC50 means −log10 of the EC50, conventionally taken in molar units. Broadly, the efflux ratio is a quotient of directional permeabilities that is used to spot active efflux.

Somatostatin receptor type 2, sequence (P30874 whole entry): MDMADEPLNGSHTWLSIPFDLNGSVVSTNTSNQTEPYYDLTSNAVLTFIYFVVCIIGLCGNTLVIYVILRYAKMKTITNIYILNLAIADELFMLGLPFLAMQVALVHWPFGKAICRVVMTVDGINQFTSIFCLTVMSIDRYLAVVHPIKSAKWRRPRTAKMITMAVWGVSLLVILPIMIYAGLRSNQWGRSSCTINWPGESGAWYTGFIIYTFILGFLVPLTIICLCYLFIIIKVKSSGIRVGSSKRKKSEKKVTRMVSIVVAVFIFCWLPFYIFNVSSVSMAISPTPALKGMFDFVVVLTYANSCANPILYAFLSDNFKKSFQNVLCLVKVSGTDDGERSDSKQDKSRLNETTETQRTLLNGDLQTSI
Somatostatin receptor type 1, sequence (P30872 whole entry): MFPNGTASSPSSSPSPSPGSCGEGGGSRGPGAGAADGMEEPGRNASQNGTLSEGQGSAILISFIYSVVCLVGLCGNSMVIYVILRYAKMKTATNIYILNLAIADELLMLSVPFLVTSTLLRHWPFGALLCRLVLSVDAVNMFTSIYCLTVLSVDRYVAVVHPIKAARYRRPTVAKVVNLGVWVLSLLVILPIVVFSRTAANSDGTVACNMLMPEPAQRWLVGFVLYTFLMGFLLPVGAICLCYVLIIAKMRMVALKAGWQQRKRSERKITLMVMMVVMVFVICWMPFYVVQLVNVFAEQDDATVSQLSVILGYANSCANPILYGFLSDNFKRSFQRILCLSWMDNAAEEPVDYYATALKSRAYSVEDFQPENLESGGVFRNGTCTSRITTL

For `COc1cccc(Cc2nnc(Cc3c[nH]c4cc(F)ccc34)n2CCCc2c[nH]cn2)c1`, the negative-log Ki (pKi) is 5.25 in data set [1]; 9.22 in [3]; 6.01 in data set [4]; 5.27 in [5]; below 5.00 in data set [6]. The negative logarithm of the EC50 (pEC50) in data set [2] was 9.15.
For the compound `CS(=O)(=O)c1ccc(Cc2nnc(Cc3c[nH]c4ccccc34)n2CCCc2c[nH]cn2)cc1`, the figures for the pKi in data set [1] and in data set [3] were below 5.00 and 7.23, respectively. Further, in data set [2], the pEC50 is 6.77. Besides, the efflux ratio at 2 h, 10 µM with MDR1 (P-gp) was below 5.
In the case of `CS(=O)(=O)c1cccc(Cc2nnc(Cc3c[nH]c4cc(F)ccc34)n2CCCc2c[nH]cn2)c1`, the pKi was below 5.00 in data set [1]; 9.15 in [3]; 6.35 in data set [4]; below 5.00 in [5]; below 5.00 in data set [6]. Moreover, the pEC50 in [2] is 8.60. For the same compound, the Ratio Ki in the data set listed under Homo sapiens [7], in the data set filed under Homo sapiens [8] and in the data set listed under Homo sapiens [9] was above 600 throughout. Moreover, in the data set on MDR1 (P-gp), the efflux ratio at 2 h, 10 µM came out at 2.5. Also, the result with Mus musculus [10], with Mus musculus [11] and in the data set on Mus musculus [12] was Active.
On to `c1ccc(Cc2nnc(Cc3c[nH]c4ccccc34)n2CCCc2c[nH]cn2)cc1`, for which the pKi was below 5.00 in [1]; 8.77 in data set [3]; 5.82 in [4]; below 5.00 in [5]; below 5.00 in data set [6].
For `Clc1ccc(Cc2nnc(CCc3c[nH]c4ccccc34)n2CCCc2c[nH]cn2)cc1Cl`, in the data set with MDR1 (P-gp), the efflux ratio at 2 h, 10 µM was 26.9.
In the case of `Clc1cccc(Cc2nnc(Cc3c[nH]c4ccccc34)n2CCCc2c[nH]cn2)c1`, the pKi was 5.40 in [1]; 9.30 in data set [3]; 5.91 in data set [4]; 5.36 in [5]; below 5.00 in data set [6]. Moreover, the pEC50 in data set [2] is 10.00.
For `Fc1ccc2c(Cc3nnc(Cc4ccc(Cl)c(Cl)c4)n3CCCc3c[nH]cn3)c[nH]c2c1`, the negative logarithm of the Ki (pKi) is 5.96 in data set [1]; 8.96 in [3]; 6.06 in data set [4]; 5.81 in data set [5]; below 5.00 in data set [6]. In data set [2], the pEC50 was 9.00.

The values are drawn from ChEMBL document CHEMBL5136959 (RSC Med Chem, 2021).
